Results on 15 compounds are retold here after ChEMBL document CHEMBL1799983, “Anti-inflammatory and cytotoxic neoflavonoids and benzofurans from Pterocarpus santalinus” (J Nat Prod, 2011).

For experiment [1], the system named is MCF7. Kind of experiment: Cytotoxicity against human MCF7 cells by MTT assay. Type of experiment: functional, cell-based. A digest of the protocol: (§1)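 Fractions and isolates were screened against the cancer cell lines by a colorimetric MTT assay run to an established protocol, with doxorubicin as the positive control.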
In general terms: Tetrazolium assays rely on reduction of a dye to a coloured formazan, in cell work by metabolically active cells.

Experiment [2] is described as follows: Antiinflammatory activity in human neutrophils assessed as inhibition of FMLP/CB-induced superoxide anion generation. Type of experiment: functional, cell-based. As to conditions: Neutrophil. A digest of the protocol:
(§2)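 IC50 (concentration giving 50% inhibition) in human neutrophils, reported as mean ± SEM, n = 3–5. LY294002, a phosphatidylinositol-3-kinase inhibitor, served as the positive control for both superoxide anion generation and elastase release.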

Experiment [3] has as its system A549. Kind of experiment: Cytotoxicity against human A549 cells by MTT assay. It counts as functional, cell-based. An outline of the steps:
as §1

Experiment [4] is described as follows: Antiinflammatory activity in human neutrophils assessed as inhibition of FMLP/CB-induced elastase release. It counts as functional, cell-based. As to conditions: Neutrophil; call rule not given here. An outline of the steps: as §2
Experiment [5] in a line: Cytotoxicity against human Hep3B cells by MTT assay. It counts as functional, cell-based, Hep 3B2. A digest of the protocol: as §1
The subject of experiment [6] is MDA-MB-231. Briefly: Cytotoxicity against human MDA-MB-231 cells by MTT assay. It counts as functional, cell-based. An outline of the steps: as §1
Experiment [7] relates to HepG2. Kind of experiment: Cytotoxicity against human HepG2 cells by MTT assay. It counts as functional, cell-based. A digest of the protocol: as §1
The test system of experiment [8] is Ca9-22. Kind of experiment: Cytotoxicity against human Ca9-22 cells by MTT assay. It counts as functional, cell-based. An outline of the steps:
as §1

The nature of experiment [9]: Antiinflammatory activity in human neutrophils assessed as inhibition of FMLP/CB-induced elastase release at 10 ug/ml. It counts as functional, Neutrophil. As to conditions: for inhibition at 10 µg/mL: Homo sapiens, Neutrophil. A digest of the protocol: (§3)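 Percentage inhibition in human neutrophils, measured at 10 μg/mL test concentration and reported as mean ± SEM (n = 3–5). Significance was tested against the control value at p < 0.05, 0.01 and 0.001. LY294002 was the positive control.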

Experiment [10] is described as follows: Antiinflammatory activity in human neutrophils assessed as inhibition of FMLP/CB-induced superoxide anion generation at 10 ug/ml. Type of experiment: functional, Neutrophil. A digest of the protocol:
as §3

For experiment [11], the system named is Neutrophil. Kind of experiment: Ratio of LY294002 IC50 to compound IC50 for FMLP/CB-induced elastase release in human neutrophils. Type of experiment: functional.
Setting [12] is: Homo sapiens, MCF7, read-out: IC50.
Where [13] appears, read: Homo sapiens, A549, read-out: IC50.
The mark [14] stands for this setting: Homo sapiens, Hep3B, read-out: IC50.
The mark [15] stands for this setting: Homo sapiens, MDA-MB-231, read-out: IC50.
Where [16] appears, read: Homo sapiens, HepG2, read-out: IC50.
Where [17] appears, read: Homo sapiens, Ca9-22, read-out: IC50.

In brackets after ≈: the same amount, converted by molar mass.

By IC50 is commonly meant the concentration that gives 50% inhibition. Take `COc1cc2oc(-c3ccc(O)cc3)c(C)c2cc1O` [PTEROLINUS B]: the IC50 in experiment [1] (setting [12]) stood at 1.74 µg/mL (≈ 6.44 µM); in [2], 0.19 µg/mL (≈ 0.703 µM); in experiment [3] (setting [13]) it was 2.34 µg/mL (≈ 8.66 µM); in [4], 47.8 µg/mL (≈ 177 µM).

The term inhibition denotes the change of the read-out against control, counted positive when it falls. Regarding `COc1ccc([C@H]2Oc3cc(OC)c(OC)cc3[C@@H]2C)cc1O` [PTEROLINUS C], the IC50 in [5] (setting [14]) was greater than 19.4 µg/mL; in experiment [1] (setting [12]) it was greater than 19.4 µg/mL; in experiment [2], 2.28 µg/mL (≈ 7.21 µM); in experiment [6] (setting [15]), greater than 19.4 µg/mL; in experiment [3] (setting [13]), greater than 19.4 µg/mL; in experiment [7] (setting [16]), greater than 19.4 µg/mL. Also, the IC50 in [8] (setting [17]) is greater than 19.4 µg/mL. The inhibition at 10 µg/mL in experiment [9] is 9.73%.

For `C=C[C@@H](c1ccc(OC)c(O)c1)c1cc(O)c(C(=O)OC)cc1O` [PTEROLINUS F], the IC50 in [5] (setting [14]), in experiment [1] (setting [12]), in experiment [6] (setting [15]), in [3] (setting [13]), in [7] (setting [16]) and in experiment [8] (setting [17]) was 11.1 µg/mL (≈ 33.6 µM) in each case. In experiment [4], the half-inhibitory concentration (IC50) stood at 3.22 µg/mL (≈ 9.75 µM).

For `C=C[C@H](C1=CC(O)(CC(C)=O)C(OC)=CC1=O)c1ccc(OC)c(O)c1` (single isomer, unassigned) [PTEROLINUS HB], the IC50 in experiment [6] (setting [15]) came to 2.85 µg/mL (≈ 7.95 µM); in experiment [7] (setting [16]) it was 3.65 µg/mL (≈ 10.2 µM). The “inhibition (INH)” value in experiment [9] came out at 19.53%. Also, in experiment [10] (Homo sapiens, Neutrophil), the inhibition at 10 µg/mL is 29.4%.

On to `COc1ccc(-c2c(C)oc3cc(OC)c(O)cc23)cc1O` [PTEROLINUS A], for which the IC50 result was “Not Active” in experiment [5] (hep 3b2); “Not Active” in experiment [1] (mcf7); 0.33 µg/mL (≈ 1.1 µM) in [2]; “Not Active” in [6] (mda-mb-231); “Not Active” in experiment [3] (a549); “Not Active” in experiment [7] (hepg2). Also, the IC50 result was “Not Active” in [8] (ca9-22) and 2.54 µg/mL (≈ 8.46 µM) in [4].

Turning to `COC1=CC(=O)C2(C(C)C(O)c3ccc(OC)c(O)c3)OC2C1=O` (stereo not drawn) [PTEROLINUS D], the IC50 worked out at 2.08 µg/mL (≈ 6.22 µM) in [5] (setting [14]); 3.31 µg/mL (≈ 9.9 µM) in experiment [1] (setting [12]); 0.29 µg/mL (≈ 0.867 µM) in [2]; 4.89 µg/mL (≈ 14.6 µM) in [6] (setting [15]); 4.33 µg/mL (≈ 13 µM) in experiment [7] (setting [16]); 1.06 µg/mL (≈ 3.17 µM) in [4]. The “Ratio IC50” value in experiment [11] worked out at 1.9.

Regarding `C=C[C@H](C1=CC(=O)C(OC)=CC1=O)c1ccc(OC)c(O)c1`, the IC50 in experiment [5] (setting [14]) amounted to 2.39 µg/mL (≈ 7.96 µM); in experiment [2], 0.47 µg/mL (≈ 1.57 µM); in experiment [6] (setting [15]) it was 3.34 µg/mL (≈ 11.1 µM); in experiment [4] it was 1.44 µg/mL (≈ 4.8 µM).

`COc1ccc(C(=O)c2cc(O)c(OC)cc2O)cc1O` [MELANOXOIN]: the IC50 came out at 0.46 µg/mL (≈ 1.58 µM) in [8] (setting [17]) and 3.62 µg/mL (≈ 12.5 µM) in experiment [4].

`C=C[C@H](C1=CC(O)(CC(C)=O)C(OC)=CC1=O)c1ccc(OC)c(O)c1` (single isomer, unassigned; epimer 2) [PTEROLINUS HB]: the IC50 in experiment [3] (setting [13]) is 3.97 µg/mL (≈ 11.1 µM). The “inhibition (INH)” value came to 2.84% in experiment [9] and 34.15% in experiment [10].

Regarding `COc1cc(C2CCOc3cc(OC)c(O)cc32)ccc1O` (stereo not drawn) [PTEROLINUS J], the half-inhibitory concentration (IC50) is greater than 17.1 µg/mL in experiment [5] (setting [14]); greater than 17.1 µg/mL in [1] (setting [12]); 2.1 µg/mL (≈ 6.95 µM) in experiment [2]; greater than 17.1 µg/mL in experiment [6] (setting [15]); greater than 17.1 µg/mL in experiment [3] (setting [13]); greater than 17.1 µg/mL in experiment [7] (setting [16]). In addition, the IC50 in experiment [8] (setting [17]) is greater than 17.1 µg/mL. Besides, the inhibition at 10 µg/mL in experiment [9] was 16.6%.

On to `COC1=CC(=O)C([C@@H](C)[C@@H](O)c2ccc(OC)c(O)c2)=CC1=O` [PTEROLINUS E], for which the IC50 in experiment [5] (setting [14]), in experiment [1] (setting [12]), in experiment [6] (setting [15]), in experiment [3] (setting [13]), in [7] (setting [16]) and in experiment [8] (setting [17]) was 6.96 µg/mL (≈ 21.9 µM) each time. In experiment [4], the IC50 was 2.13 µg/mL (≈ 6.69 µM).

For the compound `O=c1cc(N2CCOCC2)oc2c(-c3ccccc3)cccc12` [LY-294002], the half-inhibitory concentration (IC50) in experiment [2] is 1.18 µg/mL (≈ 3.84 µM); in experiment [4], 1.99 µg/mL (≈ 6.47 µM).

`COc1ccc([C@H]2Oc3cc(OC)c(O)cc3[C@@H]2C)cc1O` [MELANOXIN]: the IC50 in experiment [5] (setting [14]) is 7.7 µg/mL (≈ 25.5 µM); in [1] (setting [12]) it was 7.7 µg/mL (≈ 25.5 µM); in experiment [2] it was 0.69 µg/mL (≈ 2.28 µM); in [6] (setting [15]) it was 7.7 µg/mL (≈ 25.5 µM); in experiment [3] (setting [13]), 7.7 µg/mL (≈ 25.5 µM); in experiment [7] (setting [16]), 7.7 µg/mL (≈ 25.5 µM). In addition, the IC50 in [8] (setting [17]) was 7.7 µg/mL (≈ 25.5 µM). In [9], the inhibition at 10 µg/mL is 33.3%.

In the case of `COc1ccc(-c2cc(=O)oc3cc(OC)c(O)cc23)cc1O` [MELANNEIN], the IC50 is greater than 17.1 µg/mL in experiment [5] (setting [14]); greater than 17.1 µg/mL in experiment [1] (setting [12]); 3.18 µg/mL (≈ 10.1 µM) in [2]; greater than 17.1 µg/mL in experiment [6] (setting [15]); greater than 17.1 µg/mL in [3] (setting [13]); greater than 17.1 µg/mL in experiment [7] (setting [16]). Also, the half-maximal inhibitory concentration (IC50) in experiment [8] (setting [17]) is greater than 17.1 µg/mL. In addition, the inhibition at 10 µg/mL in experiment [9] is -1.53%.

On to `COc1ccc(-c2oc3cc(OC)c(O)cc3c2C)cc1O` [DEHYDROMELANOXIN], for which the 50% inhibitory concentration (IC50) result in experiment [5] (hep 3b2) was “Not Active”; in experiment [1] (mcf7), “Not Active”; in [2], 0.73 µg/mL (≈ 2.43 µM); in experiment [6] (mda-mb-231), “Not Active”; in [3] (a549) it was “Not Active”; in experiment [7] (hepg2), “Not Active”. In addition, the IC50 entry in [8] (ca9-22) is “Not Active”; in experiment [4] it was 3.69 µg/mL (≈ 12.3 µM).
